Calls of active or inactive are those of the source. The calls are words filed in the database; no cut-off is given here.

In data set [1] the test system is Solanum lycopersicum. Put plainly: Phytotoxicity against Solanum lycopersicum (tomato) leaves. The conditions noted are these: in vivo. Format: organism-based.
In data set [2] the test system is Medicago sativa. Nature of the data set: Phytotoxicity against Medicago sativa (alfalfa) assessed as seed germination. The conditions noted are these: in vivo. Format: organism-based.
Data set [3] concerns Pythium aphanidermatum. Put plainly: Antifungal activity against Pythium aphanidermatum assessed as radial growth inhibition at 10 to 100 uM. The data set is classed as functional, organism-based. The method in brief: (§1)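 Initial screen on PDA plates (10 mL) amended with 10 or 100 μM compound, added from DMSO stocks (DMSO not exceeding 0.001% v/v) to warm (50 °C) sterile medium before pouring. Radial growth was compared with growth on unamended medium. Error bars are standard deviation.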

For data set [4], the system named is Rhizoctonia solani. Nature of the data set: Antifungal activity against Rhizoctonia solani assessed as radial growth inhibition at 10 to 100 uM. Format: functional, organism-based. The method in brief: as §1
For data set [5], the system named is Alternaria alternata. Nature of the data set: Antifungal activity against Alternaria alternata assessed as radial growth inhibition at 100 uM. The data set is classed as functional. The conditions noted are these: read-out: GI. In a few lines:
as §1

Data set [6] concerns Botrytis cinerea. Nature of the data set: Antifungal activity against Botryotinia fuckeliana isolate Bcl16 assessed as radial growth inhibition at 10 to 100 uM. The data set is classed as functional, organism-based. In a few lines:
as §1

In data set [7] the test system is Botrytis cinerea. Nature of the data set: Antifungal activity against Botryotinia fuckeliana isolate Bcl16 assessed as radial growth inhibition during advanced test phase at 10 to 50 uM at 22 degC measured after 48 hr. Format: functional, organism-based. In a few lines:
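B. cinerea isolate BcI16 was grown on PDA amended with compound across 0-50 μM, added from DMSO stock (≤0.001% v/v final) to 50 °C medium. Plates were incubated at 22 °C for 48 h, then radial growth was measured against unamended controls.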

Data set [8] deals with Neurospora crassa. Nature of the data set: Antifungal activity against Neurospora crassa strain 74-OR23-1A assessed as radial growth inhibition at 100 uM. The data set is classed as functional, organism-based. The method in brief: as §1
For data set [9], the system named is Penicillium digitatum. Nature of the data set: Antifungal activity against Penicillium digitatum assessed as radial growth inhibition at 100 uM. The conditions noted are these: read-out: GI. The data set is classed as functional. In a few lines:
as §1

For data set [10], the system named is Sclerotinia sclerotiorum. Nature of the data set: Antifungal activity against Sclerotinia sclerotiorum isolate 1980 assessed as radial growth inhibition during advanced test phase at 10 to 50 uM at 17 degC measured after 48 hr. The data set is classed as functional, organism-based. The method in brief: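 S. sclerotiorum isolate 1980 was grown on PDA amended with compound across 0-50 μM, added from DMSO stock (≤0.001% v/v final) to 50 °C medium. Plates were incubated at 17 °C for 48 h, then radial growth was measured against unamended controls.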

As for `N#Cc1ccc(C(=O)/C=C(\N)C(F)(F)F)cc1`, the Activity result in data set [1] and in [2] was “Non-toxic” each time. Besides, the “growth inhibition (GI)” value in data set [3], in data set [4] and in data set [6] was “Active” throughout. Moreover, the inhibition of growth at 100 µM in data set [5] is at most 50%.

As to `N/C(=C\C(=O)c1ccc(Cl)cc1)C(F)(F)F`, the Activity entry in [1] and in [2] was “Non-toxic” throughout. Also, the “growth inhibition (GI)” value in data set [7], in data set [3], in data set [8], in [4] and in [6] was “Active” in each case. The inhibition of growth at 100 µM in [5] was at most 50%; in data set [9], above 50%.

Regarding `N/C(=C\C(=O)c1cccc(Br)c1)C(F)(F)F`, the Activity result in data set [1] and in data set [2] was “Non-toxic” each time. In addition, the “growth inhibition (GI)” value in [7], in data set [3], in [8], in data set [4] and in data set [6] was “Active” in each case. Besides, the inhibition of growth at 100 µM in data set [5] is at most 50%.

As for `CC/C(C(=O)c1ccc(Cl)cc1)=C(/N)C(F)(F)F`, the Activity result in [1] and in data set [2] was “Non-toxic” in each case. Further, the “growth inhibition (GI)” value in data set [3], in [4] and in data set [6] was “Active” each time. In addition, the inhibition of growth at 100 µM in [5] is at most 50%.

For `CC(=O)c1ccc(O)cc1` [4-HYDROXYACETOPHENONE], the Activity entry in [1] and in data set [2] was “Non-toxic” each time. Moreover, the “growth inhibition (GI)” value in data set [10], in data set [7], in data set [3], in [4] and in data set [6] was “Active” throughout. Further, in [5], the inhibition of growth at 100 µM is at most 50%.

Take `N/C(=C\C(=O)c1ccc(O)cc1)C(F)(F)F`: the Activity entry in data set [1] and in data set [2] was “Non-toxic” throughout. Moreover, the “growth inhibition (GI)” value in [7], in data set [3], in data set [4] and in [6] was “Active” in each case. In addition, the inhibition of growth at 100 µM in [5] is at most 50%.

Take `N/C(=C\C(=O)c1ccc(Cl)cc1)C(F)(F)C(F)(F)F`: the Activity result in data set [1] and in data set [2] was “Non-toxic” in each case. Besides, the “growth inhibition (GI)” value in [10], in data set [7], in data set [3], in data set [4] and in [6] was “Active” throughout. Further, in [5], the inhibition of growth at 100 µM was at most 50%.

As for `CC(C)(C)OC(=O)Nc1ccc(C(=O)/C=C(\N)C(F)(F)F)cc1`, the Activity result in [1] and in data set [2] was “Non-toxic” each time. For the same compound, the “growth inhibition (GI)” value in data set [3], in data set [4] and in [6] was “Active” throughout. Further, in data set [5], the inhibition of growth at 100 µM is at most 50%.

For `N/C(=C\C(=O)c1ccc2ccccc2c1)C(F)(F)F`, the Activity entry in data set [1] and in [2] was “Non-toxic” each time. Moreover, the “growth inhibition (GI)” value in [3], in [4] and in [6] was “Active” each time. Further, the inhibition of growth at 100 µM in data set [5] is at most 50%.

In the case of `N/C(=C\C(=O)c1ccc(F)cc1)C(F)(F)F`, the Activity result in data set [1] and in data set [2] was “Non-toxic” throughout. For the same compound, the “growth inhibition (GI)” value in data set [3], in data set [8], in data set [4] and in [6] was “Active” each time. Moreover, the inhibition of growth at 100 µM in [5] is at most 50%.
